Measurements as given in ChEMBL document CHEMBL1142436, “Design and synthesis of 4-substituted indolo[3,2-e][1,2,3]triazolo[1,5-a]pyrimidine derivatives with antitumor activity” (2008).

Experiments:
Assay type in all cases: functional
HCC 2998 = assay: Growth inhibition of human HCC2998 cells after 48 hrs; conditions: HCC 2998, 48 h
Method in brief: (§1)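 NCI ~60-line screen. Cells were grown in RPMI 1640 with 5% FBS and 2 mM L-glutamine and plated at 5000–40000 cells/well. After a 24 h preincubation, five drug concentrations from DMSO stocks were added for 48 h at 37 °C. Cells were TCA-fixed, stained with SRB and read at 515 nm. GI50 was taken from time-zero and control absorbances and reported as pGI50.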

KM12 = assay: Growth inhibition of human KM12 cells after 48 hrs; conditions: KM12, 48 h; method in brief: as §1
UACC-62 = assay: Growth inhibition of human UACC62 cells after 48 hrs; conditions: UACC-62, 48 h
Method in brief: (§2)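 NCI 60-line screen: cells in RPMI 1640 with 5% FBS and 2 mM L-glutamine, plated at 5000–40000 cells/well, grown 24 h (37 °C, 5% CO₂), then exposed to five 10-fold or ½-log dilutions (DMSO stock) for 48 h. Fixed with TCA (final 10% for adherent cells, 16% for suspension cells), then SRB stained with absorbance at 515 nm. GI50 from percentage growth relative to time-zero and control wells.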

HCT-15 = assay: Growth inhibition of human HCT15 cells after 48 hrs; conditions: HCT-15, 48 h; method in brief: as §1
NCI-H460 = assay: Growth inhibition of human NCI-H460 cells after 48 hrs; conditions: NCI-H460, 48 h; method in brief: as §1
OVCAR-3 = assay: Growth inhibition of human OVCAR-3 cells after 48 hrs; conditions: OVCAR-3, 48 h; method in brief: as §1
NCI-H23 = assay: Growth inhibition of human NCI-H23 cells after 48 hrs; conditions: Homo sapiens, NCI-H23, 48 h; method in brief: as §1
MDA-MB-231 = assay: Growth inhibition of human MDA-MB-231 cells after 48 hrs; conditions: MDA-MB-231, 48 h; method in brief: as §1
HL-60 = assay: Growth inhibition of human HL60 cells after 48 hrs; conditions: HL-60, 48 h; method in brief: as §1
SW-620 = assay: Growth inhibition of human SW620 cells after 48 hrs; conditions: SW-620, 48 h; method in brief: as §2
LOX IMVI = assay: Growth inhibition of human LOXIMVI cells after 48 hrs; method in brief: as §1
MCF7 = assay: Growth inhibition of human MCF7 cells after 48 hrs; conditions: MCF7, 48 h; method in brief: as §1
UACC-257 = assay: Growth inhibition of human UACC257 cells after 48 hrs; conditions: UACC-257, 48 h; method in brief: as §2
SF-295 = assay: Growth inhibition of human SF295 cells after 48 hrs; conditions: SF-295, 48 h; method in brief: as §1
RXF 393 = assay: Growth inhibition of human RXF393 cells after 48 hrs; conditions: RXF 393, 48 h; method in brief: as §1
NCI/ADR-RES = assay: Growth inhibition of human NCI/ADR-RES cells after 48 hrs; method in brief: as §1
786-0 = assay: Growth inhibition of human 786-0 cells after 48 hrs; conditions: 786-0, 48 h; method in brief: as §1
DU-145 = assay: Growth inhibition of human DU145 cells after 48 hrs; conditions: DU-145, 48 h; method in brief: as §1
NCI-H226 = assay: Growth inhibition of human NCI-H226 cells after 48 hrs; conditions: NCI-H226, 48 h; method in brief: as §1
M14 = assay: Growth inhibition of human M14 cells after 48 hrs; conditions: M14, 48 h; method in brief: as §1
SK-MEL-5 = assay: Growth inhibition of human SK-MEL5 cells after 48 hrs; conditions: SK-MEL-5, 48 h; method in brief: as §1
IGROV-1 = assay: Growth inhibition of human IGROV1 cells after 48 hrs; conditions: IGROV-1, 48 h; method in brief: as §1
OVCAR-8 = assay: Growth inhibition of human OVCAR8 cells after 48 hrs; conditions: OVCAR-8, 48 h; method in brief: as §1
SF-539 = assay: Growth inhibition of human SF539 cells after 48 hrs; conditions: SF-539, 48 h; method in brief: as §1
OVCAR-5 = assay: Growth inhibition of human OVCAR5 cells after 48 hrs; conditions: OVCAR-5, 48 h; method in brief: as §1
NCI-H522 = assay: Growth inhibition of human NCI-H522 cells after 48 hrs; conditions: NCI-H522, 48 h; method in brief: as §1
HCT-116 = assay: Growth inhibition of human HCT116 cells after 48 hrs; conditions: HCT-116, 48 h; method in brief: as §1
K562 = assay: Growth inhibition of human K562 cells after 48 hrs; conditions: K562, 48 h; method in brief: as §1
SF-268 = assay: Growth inhibition of human SF268 cells after 48 hrs; conditions: SF-268, 48 h; method in brief: as §1
COLO 205 = assay: Growth inhibition of human COLO205 cells after 48 hrs; conditions: COLO 205, 48 h; method in brief: as §1
[1] = read-out: Log LC50 (the source's name) (converted)

Question: Which results are given for Cn1c2ccccc2c2c(=O)n(CCCC(=O)NCC(=O)N(C(=O)NC3CCCCC3)C3CCCCC3)c3c(-c4ccccc4)nnn3c21?
Answer: GI50 (HCC 2998): 10.2 µM; LC50 (HCC 2998): 70.8 µM; TGI (HCC 2998; read-out: pTGI (converted)): 26.9 µM; GI50 (KM12): 31.6 µM; LC50 (KM12): > 100 µM; TGI (KM12; read-out: pTGI (converted)): > 100 µM; GI50 (UACC-62): 25.7 µM; LC50 (UACC-62): > 100 µM; TGI (UACC-62; read-out: pTGI (converted)): > 100 µM; GI50 (HCT-15): 10.7 µM; LC50 (HCT-15): > 100 µM; TGI (HCT-15; read-out: pTGI): > 100 µM; GI50 (NCI-H460): 32.4 µM; LC50 (NCI-H460): > 100 µM; TGI (NCI-H460; read-out: pTGI (converted)): > 100 µM; GI50 (OVCAR-3): 19.5 µM; LC50 (OVCAR-3): > 100 µM; TGI (OVCAR-3; read-out: pTGI (converted)): 95.5 µM; GI50 (NCI-H23): 15.5 µM; CC50 (NCI-H23; [1]): 69.2 µM; TGI (NCI-H23; read-out: pTGI (converted)): 33.1 µM; GI50 (MDA-MB-231): 12.3 µM; LC50 (concentration killing 50% of cells) (MDA-MB-231): > 100 µM; TGI (MDA-MB-231; read-out: pTGI (converted)): 38 µM; GI50 (HL-60): 2.88 µM; LC50 (HL-60): > 100 µM; TGI (HL-60; read-out: pTGI (converted)): 8.32 µM; GI50 (SW-620): 3.8 µM; LC50 (lethal concentration, 50% cell kill) (SW-620): > 100 µM; TGI (SW-620; read-out: pTGI (converted)): > 100 µM; GI50 (LOX IMVI): 13.2 µM; LC50 (lethal concentration, 50% cell kill) (LOX IMVI): > 100 µM; TGI (LOX IMVI; read-out: pTGI (converted)): 97.7 µM; GI50 (MCF7): 3.63 µM; LC50 (MCF7): > 100 µM; TGI (MCF7; read-out: pTGI (converted)): > 100 µM; GI50 (UACC-257): 66.1 µM; LC50 (UACC-257): > 100 µM; TGI (UACC-257; read-out: pTGI (converted)): > 100 µM; GI50 (SF-295): > 100 µM; LC50 (SF-295): > 100 µM; TGI (SF-295; read-out: pTGI (converted)): > 100 µM; GI50 (RXF 393): 11 µM; LC50 (RXF 393): > 100 µM; TGI (RXF 393; read-out: pTGI (converted)): 37.2 µM; GI50 (NCI/ADR-RES): 15.5 µM; LC50 (concentration killing 50% of cells) (NCI/ADR-RES): 72.4 µM; TGI (NCI/ADR-RES; read-out: pTGI (converted)): 33.9 µM; GI50 (786-0): 18.6 µM; LC50 (786-0): > 100 µM; TGI (786-0; read-out: pTGI (converted)): 44.7 µM; GI50 (DU-145): 18.6 µM; LC50 (DU-145): > 100 µM; TGI (DU-145; read-out: pTGI (converted)): > 100 µM; GI50 (NCI-H226): 39.8 µM; CC50 (NCI-H226; [1]): > 100 µM; TGI (NCI-H226; read-out: pTGI): > 100 µM; GI50 (M14): 30.9 µM; LC50 (M14): > 100 µM; TGI (M14; read-out: pTGI (converted)): > 100 µM; GI50 (SK-MEL-5): 6.03 µM; LC50 (SK-MEL-5): > 100 µM; TGI (SK-MEL-5; read-out: pTGI (converted)): 31.6 µM; GI50 (IGROV-1): 2.82 µM; LC50 (IGROV-1): > 100 µM; TGI (IGROV-1; read-out: pTGI (converted)): 33.1 µM; LC50 (OVCAR-8): > 100 µM; LC50 (concentration killing 50% of cells) (SF-539): > 100 µM; TGI (SF-539; read-out: pTGI (converted)): 57.5 µM; GI50 (OVCAR-5): 15.5 µM; LC50 (concentration killing 50% of cells) (OVCAR-5): 69.2 µM; TGI (OVCAR-5; read-out: pTGI (converted)): 32.4 µM; GI50 (NCI-H522): 15.8 µM; LC50 (NCI-H522): > 100 µM; TGI (NCI-H522; read-out: pTGI (converted)): 81.3 µM; GI50 (HCT-116): 14.1 µM; LC50 (HCT-116): > 100 µM; TGI (HCT-116; read-out: pTGI (converted)): 42.7 µM; GI50 (K562): 22.9 µM; LC50 (K562): > 50.1 µM; TGI (K562; read-out: pTGI (converted)): > 100 µM; GI50 (SF-268): 15.1 µM; CC50 (SF-268; [1]): > 100 µM; TGI (SF-268; read-out: pTGI (converted)): > 100 µM; GI50 (COLO 205): 2.82 µM; LC50 (COLO 205): > 100 µM; TGI (COLO 205; read-out: pTGI (converted)): > 100 µM
